According to ChEMBL document CHEMBL4270598, “Synthesis and discovery of a drug candidate for treatment of idiopathic pulmonary fibrosis through inhibition of TGF-β1 pathway” (Eur J Med Chem, 2018):
The source made the active and inactive calls. No cut-off for these calls is given here.

Legend:
[1] = target: T1, Transforming growth factor beta-1 proprotein/Mothers against decapentaplegic homolog 3 (Mus musculus) (UniProt P04202+Q8BUN5); assay: Inhibition of TGF-beta1/smad3 signaling pathway in mouse NIH/3T3 cells after 18 hrs by CAGA-luciferase reporter gene assay; format: cell-based
T1 sequence (P04202 279-390 limits assumed): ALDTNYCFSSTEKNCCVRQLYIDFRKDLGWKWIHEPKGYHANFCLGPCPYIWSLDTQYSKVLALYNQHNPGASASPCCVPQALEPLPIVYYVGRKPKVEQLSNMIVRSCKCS
T1 sequence (Q8BUN5 2-425 partner limits assumed): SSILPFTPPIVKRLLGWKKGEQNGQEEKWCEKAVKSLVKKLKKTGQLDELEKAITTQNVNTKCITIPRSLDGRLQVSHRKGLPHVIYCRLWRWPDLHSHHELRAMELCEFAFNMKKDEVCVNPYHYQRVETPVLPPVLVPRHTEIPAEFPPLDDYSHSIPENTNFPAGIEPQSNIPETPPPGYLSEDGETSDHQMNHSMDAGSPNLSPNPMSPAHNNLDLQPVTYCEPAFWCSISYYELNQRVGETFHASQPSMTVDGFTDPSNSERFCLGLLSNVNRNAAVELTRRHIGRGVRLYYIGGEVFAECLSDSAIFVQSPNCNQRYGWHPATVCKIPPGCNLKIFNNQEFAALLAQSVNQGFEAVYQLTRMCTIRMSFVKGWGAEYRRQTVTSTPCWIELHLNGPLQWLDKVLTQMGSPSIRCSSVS

[2] = target: T1, Transforming growth factor beta-1 proprotein/Mothers against decapentaplegic homolog 3 (Mus musculus); assay: Inhibition of TGF-beta1/smad3 signaling pathway in mouse NIH/3T3 cell extract assessed as decrease in alpha-SMA protein expression at 10 uM after 24 hrs by Western blot analysis
[3] = target: T1, Transforming growth factor beta-1 proprotein/Mothers against decapentaplegic homolog 3 (Mus musculus); assay: Inhibition of TGF-beta1/smad3 signaling pathway in mouse NIH/3T3 cells assessed as decrease in ECM production at 10 uM after 24 hrs; format: cell-based
[4] = target: T1, Transforming growth factor beta-1 proprotein/Mothers against decapentaplegic homolog 3 (Mus musculus); assay: Inhibition of TGF-beta1/smad3 signaling pathway in mouse NIH/3T3 cell extract assessed as decrease in Smad3 phosphorylation at 10 uM after 30 mins by Western blot analysis; format: protein assay
Mus musculus [5] = assay: Antifibrotic activity in bleomycin-induced pulmonary fibrosis in C57BL/6 mouse model assessed as fibrotic area in lungs at 100 mg/kg, po qd administered from day 7 to 14 by hematoxylin-eosin staining based fluorescence microscopy; format: functional
In short: (§1)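 Male C57BL/6 mice (7-8 weeks, n=5/group) given intratracheal bleomycin 2 U/kg under chloral hydrate anaesthesia. Dosing at 100 mg/kg daily from day 7 to day 14, sacrifice at day 14. Left lungs formalin-fixed, paraffin-embedded, 5 µm sections HE-stained. Fibrosis ratio taken as fibrotic-region pixels over total lung pixels.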

Mus musculus [6] = assay: Antifibrotic activity in bleomycin-induced pulmonary fibrosis in C57BL/6 mouse model assessed as decrease in collagen content in lung at 100 mg/kg, po qd administered from day 7 to 14 by spectrophotometric method; format: functional, organism-based
In short: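 Bleomycin model as above: 2 U/kg intratracheal in male C57BL/6 mice, 100 mg/kg daily from day 7 to day 14. Right lungs collected at day 14, dried and acid-hydrolysed, filtered, and pH adjusted to 6.5-8.0. Hydroxyproline then measured by chloramine-T spectrophotometry.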

Mus musculus [7] = assay: Antifibrotic activity in bleomycin-induced pulmonary fibrosis in C57BL/6 mouse model assessed as decrease in ECM production at 100 mg/kg, po qd administered from day 7 to 14 by hematoxylin-eosin staining based fluorescence microscopy; format: functional, organism-based; in short: as §1
Mus musculus [8] = assay: In vivo inhibition of TGF-beta1/smad3 signaling pathway in bleomycin-induced pulmonary fibrosis in C57BL/6 mouse model assessed as decrease in Col1 protein expression level in lung tissue at 100 mg/kg, po qd administered from day 7 to 14 by Western blot analysis; format: functional, organism-based
Mus musculus [9] = assay: In vivo inhibition of TGF-beta1/smad3 signaling pathway in bleomycin-induced pulmonary fibrosis in C57BL/6 mouse model assessed as decrease in smad3 phosphorylation in lung tissue at 100 mg/kg, po qd administered from day 7 to 14 by Western blot analysis; format: functional, organism-based
Mus musculus [10] = assay: In vivo inhibition of TGF-beta1/smad3 signaling pathway in bleomycin-induced pulmonary fibrosis in C57BL/6 mouse model assessed as decrease in alpha-SMA level in lung tissue at 100 mg/kg, po qd administered from day 7 to 14 by immunohistochemical analysis; format: functional, organism-based
In short: (§2)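 Lungs from bleomycin-challenged C57BL/6 mice (2 U/kg intratracheal; 100 mg/kg daily, days 7-14) were paraffin-embedded and dewaxed. Citrate (0.01 M) microwave antigen retrieval, then 5% serum block. Primary antibodies overnight at 4 °C: α-SMA 1:200, collagen I 1:100, p-Smad3 1:50. Secondary antibody 1 h at room temperature, then hematoxylin counterstain and microscopy.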

Mus musculus [11] = assay: In vivo inhibition of TGF-beta1/smad3 signaling pathway in bleomycin-induced pulmonary fibrosis in C57BL/6 mouse model assessed as decrease in Col1 level in lung tissue at 100 mg/kg, po qd administered from day 7 to 14 by immunohistochemical analysis; format: functional, organism-based; in short: as §2
Mus musculus [12] = assay: In vivo inhibition of TGF-beta1/smad3 signaling pathway in bleomycin-induced pulmonary fibrosis in C57BL/6 mouse model assessed as decrease in smad3 phosphorylation level in lung tissue at 100 mg/kg, po qd administered from day 7 to 14 by immunohistochemical analysis; format: functional, organism-based; in short: as §2
[13] = target: T2, Transforming growth factor beta-1 proprotein/Mothers against decapentaplegic homolog 3 (Homo sapiens) (UniProt P84022+P01137); assay: Inhibition of TGF-beta1/smad3 signaling pathway in human HFL cell extract assessed as decrease in alpha-SMA protein expression at 10 uM after 24 hrs by Western blot analysis
T2 sequence (P01137 whole entry, looked up): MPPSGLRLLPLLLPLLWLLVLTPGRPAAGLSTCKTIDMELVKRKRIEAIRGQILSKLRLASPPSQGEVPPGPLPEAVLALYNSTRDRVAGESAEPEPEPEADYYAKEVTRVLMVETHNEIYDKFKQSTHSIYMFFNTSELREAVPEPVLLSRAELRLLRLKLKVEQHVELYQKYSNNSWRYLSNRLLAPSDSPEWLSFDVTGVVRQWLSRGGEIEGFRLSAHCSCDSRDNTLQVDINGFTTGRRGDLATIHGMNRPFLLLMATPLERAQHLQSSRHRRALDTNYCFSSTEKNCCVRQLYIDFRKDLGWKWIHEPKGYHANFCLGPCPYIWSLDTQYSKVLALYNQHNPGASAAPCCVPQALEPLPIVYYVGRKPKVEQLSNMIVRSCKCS
T2 sequence (P84022 whole entry, looked up): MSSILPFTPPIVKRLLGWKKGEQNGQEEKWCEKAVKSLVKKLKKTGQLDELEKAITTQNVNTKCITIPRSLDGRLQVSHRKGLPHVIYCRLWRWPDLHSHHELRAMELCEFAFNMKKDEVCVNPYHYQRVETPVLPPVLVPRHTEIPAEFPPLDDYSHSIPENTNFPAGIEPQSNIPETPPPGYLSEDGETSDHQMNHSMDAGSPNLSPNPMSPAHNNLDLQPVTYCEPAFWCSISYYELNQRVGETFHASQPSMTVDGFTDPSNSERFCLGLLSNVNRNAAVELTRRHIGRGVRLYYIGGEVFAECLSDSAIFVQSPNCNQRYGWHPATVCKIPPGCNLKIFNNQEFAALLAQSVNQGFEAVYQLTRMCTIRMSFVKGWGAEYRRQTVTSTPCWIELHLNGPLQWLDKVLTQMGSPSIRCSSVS
In short: (§3)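 HFL1 human lung fibroblasts given TGF-β1 (5 ng/mL) with or without compound at 10 µM: 24 h for α-SMA (cell lysate) and collagen I (medium), 30 min for p-Smad3. RIPA lysis with phosphatase inhibitor, then Western blot. Band density normalized to β-actin. n=3.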

[14] = target: T2, Transforming growth factor beta-1 proprotein/Mothers against decapentaplegic homolog 3 (Homo sapiens); assay: Inhibition of TGF-beta1/smad3 signaling pathway in human HFL cells assessed as decrease in Col1 protein expression level at 10 uM after 24 hrs by Western blot analysis; format: cell-based; in short: as §3
[15] = target: T2, Transforming growth factor beta-1 proprotein/Mothers against decapentaplegic homolog 3 (Homo sapiens); assay: Inhibition of TGF-beta1/smad3 signaling pathway in human HFL cells assessed as decrease in smad3 phosphorylation at 10 uM after 30 mins by Western blot analysis; format: cell-based; in short: as §3
[16] = Stability in rat plasma assessed as parent compound remaining after 3 hrs by LC-MS/MS analysis; format: ADME, cell-free; conditions: read-out: Stability
In short: (§4)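 Compound solution (1 mM stock) added 1:100 into blank plasma and incubated at 37 °C for up to 12 h. Aliquots quenched in acetonitrile/MeOH with buspirone internal standard and centrifuged. Parent compound and released products quantified by LC/MS-MS.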

[17] = Tmax in Sprague-Dawley rat at 30 mg/kg, iv by LC-MS/MS analysis; format: ADME, organism-based; conditions: in vivo
In short: (§5)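 Male Sprague-Dawley rats (220-350 g) given a single dose, IV 30 mg/kg or PO 150 mg/kg. Heparinized blood sampled at 2 min-8 h (IV) or 5 min-12 h (PO). Plasma protein-precipitated with acetonitrile/MeOH containing buspirone internal standard. Drug quantified by LC/MS-MS, parameters from non-compartmental analysis. n = 5 per curve.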

[18] = Tmax in Sprague-Dawley rat at 150 mg/kg, po by LC-MS/MS analysis; format: ADME, organism-based; conditions: in vivo; in short: as §5
[19] = Half life in Sprague-Dawley rat at 30 mg/kg, iv by LC-MS/MS analysis; format: ADME, organism-based; conditions: in vivo; in short: as §5
[20] = Half life in Sprague-Dawley rat at 150 mg/kg, po by LC-MS/MS analysis; format: ADME, organism-based; conditions: in vivo; in short: as §5
[21] = Cmax in Sprague-Dawley rat at 30 mg/kg, iv by LC-MS/MS analysis; format: ADME, organism-based; design: dose 30 mg/kg, route intravenous; conditions: in vivo; in short: as §5
[22] = Cmax in Sprague-Dawley rat at 150 mg/kg, po by LC-MS/MS analysis; format: ADME, organism-based; design: dose 150 mg/kg, route oral; conditions: in vivo; in short: as §5
Rattus norvegicus [23] = assay: AUC (0 to t) in Sprague-Dawley rat at 30 mg/kg, iv by LC-MS/MS analysis; format: ADME, organism-based; conditions: in vivo; in short: as §5
Rattus norvegicus [24] = assay: AUC (0 to t) in Sprague-Dawley rat at 150 mg/kg, po by LC-MS/MS analysis; format: ADME, organism-based; conditions: in vivo; in short: as §5
Rattus norvegicus [25] = assay: AUC (0 to infinity) in Sprague-Dawley rat at 30 mg/kg, iv by LC-MS/MS analysis; format: ADME, organism-based; design: dose 30 mg/kg, time infinity, route intravenous; conditions: in vivo; in short: as §5
Rattus norvegicus [26] = assay: AUC (0 to infinity) in Sprague-Dawley rat at 150 mg/kg, po by LC-MS/MS analysis; format: ADME, organism-based; design: dose 150 mg/kg, time infinity, route oral; conditions: in vivo; in short: as §5
[27] = Oral bioavailability in Sprague-Dawley rat at 150 mg/kg by LC-MS/MS analysis; format: ADME, organism-based; conditions: in vivo; in short: as §5
Mus musculus [28] = assay: Toxicity in C57/BL6 mouse assessed as mouse survival at 1 to 5 g/kg administered orally via gavage as single dose; format: organism-based; conditions: in vivo, po
In short: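 Male-unspecified C57BL/6 mice, 20-22 g; single oral gavage dose at 1, 2, 3, 4 and 5 g/kg, n = 10; survival recorded.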

Mus musculus [29] = assay: Toxicity in C57/BL6 mouse assessed as mouse survival at 2 g/kg administered orally via gavage daily as single dose for 7 days; format: organism-based; conditions: in vivo, po, 2000 mg/kg, 168 h
In short: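 C57BL/6 mice, 20-22 g, dosed by oral gavage once daily at 2 g/kg for 7 days, n = 10; survival recorded.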

Mus musculus [30] = assay: Toxicity in C57/BL6 mouse assessed as appearance of systemic symptoms at 2 g/kg administered orally via gavage daily as single dose for 30 days; format: organism-based; conditions: in vivo, po, 2000 mg/kg, 720 h
In short: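 C57BL/6 mice given compound by oral gavage at 2 g/kg once daily for 30 days (n=10) and observed for systemic symptoms and deaths.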

[31] = Drug metabolism in rat plasma assessed as (1aR,2S,5aR,6aR,9aR,9bS)-2,5a-Dimethyl-9-methyleneoctahydro-2H-oxireno[2',3':4,4a]naphtho[2,3-b]furan-8(9H)-one formation after 12 hrs by LC-MS/MS analysis; format: ADME, cell-free; in short: as §4
[32] = Drug metabolism in rat plasma assessed as (3aR,4aR,5R,6R,8aR,9aR)-6-Hydroxy-8a-methyl-3-methylenedecahydro-2H-spiro[naphtho[2,3-b]furan-5,2'-oxiran]-2-one formation after 12 hrs by LC-MS/MS analysis; format: ADME, cell-free; in short: as §4

Structure (SMILES)	inhibition [1]	inhibition [2]	inhibition [3]	inhibition [4]	Activity (Mus musculus [5]) [%]	Activity (Mus musculus [6])	Activity (Mus musculus [7])	inhibition (Mus musculus [8])	inhibition (Mus musculus [9])	inhibition (Mus musculus [10])	inhibition (Mus musculus [11])	inhibition (Mus musculus [12])	inhibition [13]	inhibition [14]	inhibition [15]	remaining at 3 h [16] [%]	Tmax [17] [min]	Tmax [18] [min]	half-life [19] [min]	half-life [20] [min]	further results
C[C@H]1CCC[C@]2(C)C[C@H]3OC(=O)[C@@H](CN(C)C)[C@H]3[C@@H]3O[C@@]132.O=C(O)/C=C/C(=O)O	Dose-dependent effect	Active	Active	Active	71.8	Active	Active	Active	Active	Active	Active	Active	Active	Active	Active	> 50	2	30	73	85	Cmax [21]: 17500 ng/mL; Cmax [22]: 18500 ng/mL; AUCt (Rattus norvegicus [23]): 10000 ng·h/mL; AUCt (Rattus norvegicus [24]): 37600 ng·h/mL; AUC (Rattus norvegicus [25]): 10000 ng·h/mL; AUC (Rattus norvegicus [26]): 37800 ng·h/mL; bioavailability [27]: 75%; Activity (Mus musculus [28]): Non-Toxic; Activity (Mus musculus [29]): Non-Toxic; Activity (Mus musculus [30]): Non-Toxic; Drug metabolism [31]: Metabolite_Detected
CN(C)C[C@@H]1C(=O)O[C@@H]2C[C@@]3(C)CC[C@@H](O)[C@]4(CO4)[C@@H]3C[C@H]12.O=C(O)/C=C/C(=O)O	Dose-dependent effect	Active	Active	Active	60.5	Active	Active	Active	Active	Active	Active	Active	Active	Active	Active	> 50	17	42	81	121	Cmax [21]: 22700 ng/mL; Cmax [22]: 62300 ng/mL; AUCt (Rattus norvegicus [23]): 43800 ng·h/mL; AUCt (Rattus norvegicus [24]): 171000 ng·h/mL; AUC (Rattus norvegicus [25]): 44900 ng·h/mL; AUC (Rattus norvegicus [26]): 174000 ng·h/mL; bioavailability [27]: 78%; Activity (Mus musculus [28]): Non-Toxic; Activity (Mus musculus [29]): Non-Toxic; Drug metabolism [32]: Metabolite_Detected
